# Screening data deposited in PubChem by several laboratories.
# CaV13 ICDI inh: Primary screen for inhibitors of IQ motif and Ca2+-dependent inactivation inhibitor domain binding in CACNA1D, Förster resonance energy transfer in living cells, …; HEK cells, CFP/YFP FRET ICDI-IQ, plate reader, 10 min; percent FRET-ratio fall versus neutral wells; inhibition, % at 12.3 µM; 340,000 tested, 0.098% active; AID 743397;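 active means mean replicate inhibition of at least 30% and at least 1% of replicates passing that level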;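 further: 0% = median of the neutral control wells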
# ADAM17 inh: ADAM17 inhibition, QFRET primary screen; inhibition, % at 6.95 µM; 370,000 tested, 0.83% active; P78536; recombinant ADAM17, EDANS/DABCYL FRET peptide cleavage;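 active means inhibition above the mean of compounds lying between control limits plus 3 SD, set per campaign, cut at about 8.5% in these data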;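 further: 0% = DMSO-only wells as the low control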
# Arrestin-AP2 inh: human beta-arrestin and AP2 interaction inhibition. AID 504490. 340,000 tested, 0.31% active. FITC-arrestin peptide / GST-AP2 beads, flow cytometry; AP2 beta2 appendage carries R879A mutation. inhibition, % at 10 µM;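 active means inhibition above a set limit, near 3 SD of compounds lacking own fluorescence, cut at about 54% in these data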;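 further: plate controls were DMSO wells for no effect and 5 µM unlabelled arrestin peptide for full effect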
#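 System: GST-AP2 R879A glutathione beads; medium: PBS, Tween 20 0.05%, BSA 0.1%; reagent: fluorescein-tagged arrestin peptide at 50 nM final; schedule: pre-incubation 12 min, peptide binding 1 h, room temperature; detection: flow cytometry, FL1 (488/535 nm); read-out: inhibition as reduced fluorescein signal on beads, percent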
# FAS TE block: FAS thioesterase (human) inhibition | AID 602261 | 360,000 tested, 0.67% active | recombinant FAS-TE, OMFH fluorogenic substrate, fluorescence endpoint | inhibition, % at 15 µM;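 active means compounds whose normalised, plate-corrected inhibition of enzyme fluorescence in the single-dose primary screen is 50% or more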;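 further: 0% = DMSO with enzyme and 100% = substrate without enzyme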
# NRP1-CendR mod: alters CendR peptide binding to human NRP-1; AID 602438; inhibition, % at 25 µM; FAM-RPARPAR peptide binding to NRP-1, fluorescence polarization; 360,000 tested, 0.85% active; O14786;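 active means inhibition or corrected inhibition above about 18%, plus a signal ratio from 0.5 to 1.5, limit read from the data, passing the limit was not always enough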
# ADAM10 inh: ADAM10 inhibition, QFRET primary screen; 370,000 tested, 0.62% active; inhibition, % at 7 µM; recombinant ADAM10, EDANS/DABCYL FRET peptide cleavage, 3 h; AID 720582;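 active means inhibition above a per-campaign cutoff equal to the mean of compounds falling between control-based bounds plus 3 SD, cut at about 20% in these data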;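 further: 0% = DMSO wells while the 100% control is not disclosed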
# Target sequence (O14672 214-748 limits assumed): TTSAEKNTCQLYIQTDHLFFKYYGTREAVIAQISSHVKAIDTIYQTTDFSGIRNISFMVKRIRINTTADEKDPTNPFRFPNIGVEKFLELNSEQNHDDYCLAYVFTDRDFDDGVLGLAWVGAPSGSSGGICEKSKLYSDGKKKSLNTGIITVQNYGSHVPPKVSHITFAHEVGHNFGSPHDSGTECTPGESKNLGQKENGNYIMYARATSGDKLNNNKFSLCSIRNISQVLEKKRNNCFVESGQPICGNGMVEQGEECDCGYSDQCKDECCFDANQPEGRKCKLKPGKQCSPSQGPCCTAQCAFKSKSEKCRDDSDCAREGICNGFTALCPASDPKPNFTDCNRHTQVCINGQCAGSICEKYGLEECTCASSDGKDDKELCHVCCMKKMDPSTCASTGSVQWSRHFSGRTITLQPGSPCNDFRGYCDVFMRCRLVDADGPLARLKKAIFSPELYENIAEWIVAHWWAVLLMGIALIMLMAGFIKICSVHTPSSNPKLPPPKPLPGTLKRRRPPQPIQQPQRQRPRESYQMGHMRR
# ADAM10 confirm: human ADAM10 inhibition, confirmation; shares compounds with ADAM10 inh; ADAM10 QFRET peptide cleavage, EDANS fluorescence; inhibition, % at 6.95 µM; 2,100 tested, 1% active;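 active means inhibition above about 20% chosen separately for each screening run, limit read from the data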;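 further: 0% = DMSO wells and 100% = marimastat wells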
# ADAM17 ctr: ADAM17 inhibition, counter-screen for ADAM10 exosite hits; shares compounds with ADAM10 inh; ADAM17 QFRET peptide cleavage, EDANS fluorescence; inhibition, % at 6.95 µM; 2,100 tested, 0.5% active; AID 743214;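 active means mean triplicate inhibition above the solvent-only control wells' mean plus 3 SD, cut at about 12% in these data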;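 further: 0% = DMSO wells and 100% = marimastat wells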
# ADAM10 ctr: inhibits human ADAM10 in ADAM17 exosite counter-screen | inhibition, % at 6.95 µM | recombinant ADAM10, EDANS/DABCYL FRET peptide cleavage, 3 h | shares compounds with ADAM17 inh | 2,900 tested, 47% active;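 active means mean inhibition over the triplicate runs exceeds the activity threshold set in the earlier primary screen, cut at about 20% in these data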;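 further: 0% = DMSO wells and 100% = marimastat wells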
# ADAM17 confirm: human ADAM17 inhibition, confirmation. shares compounds with ADAM17 inh. recombinant ADAM17, EDANS/DABCYL QFRET peptide cleavage. inhibition, % at 6.95 µM. 2,900 tested, 65% active. AID 743257;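 active means mean inhibition across replicates above the hit cutoff set in the primary screen, cut at about 8.5% in these data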;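 further: 0% = DMSO wells and 100% = marimastat wells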
# An asterisk follows results filed as active; i = inactive; x = no result given; ! = a repeat was not active. Compounds with a hit are over-represented: about 2.9% of the library has one in this group of screens.
SMILES,CaV13 ICDI inh,ADAM17 inh,Arrestin-AP2 inh,FAS TE block,NRP1-CendR mod,ADAM10 inh,ADAM10 confirm,ADAM17 ctr,ADAM10 ctr,ADAM17 confirm
OC(c1cccc(Cl)c1)c1ncc(-c2ccc(Oc3ccccc3)cc2)[nH]1 (centres undefined),-5,11*,x,16,-11,25*,9,4,42*,21*
CCO[C@H]1OC(C(=O)Nc2ccccc2)=C[C@@H](c2ccc(C(F)(F)F)cc2)[C@@H]1CCCO,-5,15*,-3,27,-3,27*,4,1,30*,18*
Cc1cc(F)ccc1C(O)c1ncc(-c2ccc(Oc3ccccc3)cc2)[nH]1 (centres undefined),-5,12*,x,16,7,30*,6,2,20*,14*
CC(=O)Nc1ccc(N(CC(O)Cn2c3ccccc3c3ccccc32)S(=O)(=O)c2ccc(C)cc2)cc1 (centres undefined),-3,10*,6,31,-7,29*,10,4,41*,23*
CCn1c(C)cc2c(c1=O)C(c1ccncc1)C(C#N)=C(N)O2 (centres undefined),-4,-8,19,-8,-13,-19,x,x,x,x
CCc1nc2ccc(C(=O)Nc3ccc(OC)c(OC)c3)cn2c1N(CC)Cc1cccc(Br)c1,-12,12*,x,14,7,26*,11,4,11,9.8*
O=S(=O)(c1cccc(-c2cn3cccnc3n2)c1)N1CCOCC1,-3,i,2,-7,-2,i,x,x,x,x
NNC(=O)C(=O)/C=C1\NC2(CCCC2)Cc2ccccc21,-3,2,5,-4,17,6,x,x,x,x
Cc1nc(N2CCC(C)CC2)c(C#N)c(C)c1[N+](=O)[O-],1,-2,-4,21,-8,4,x,x,x,x
O=C(c1cccs1)N1N=C(c2ccccc2)CC1c1ccc(O)cc1 (centres undefined),-4,16*,12,12,-16,27*,14,4,30*,21*
Cc1ccc(CN2CCC[C@]3(N[C@H](c4ccc(C(F)(F)F)cc4)[C@@H]4C(=O)N(Cc5ccccc5)C(=O)[C@@H]43)C2=O)cc1,-10,9.7*,x,21,5,20*,2,1,38*,22*
O=C(COC(=O)C12CC3CC(CC(C3)C1)C2)Nc1ccc(OC(F)F)cc1,-5,15*,3,32,4,27*,4,1,24*,12*
O=C(NNC(=O)c1ccccc1Cl)c1ccccc1Cl,-5,-6,6,-2,15,-3,x,x,x,x
CNC(=O)c1cc(Oc2ccc(NC(=O)Nc3ccc(Cl)c(C(F)(F)F)c3)cc2)ccn1,-10,16*,-12,22,7,25*,7,2,35*,20*
CCOc1ccc(Br)cc1S(=O)(=O)Nc1ccc(Cl)c(S(=O)(=O)N(CC)c2ccccc2)c1,-2,9.4*,7,43,5,27*,8,3,35*,19*
CCOc1ccc(NS(=O)(=O)c2cc(NC(=O)c3cccc(C)c3)ccc2Cl)cc1,-15,14*,13,30,-3,31*,8,3,31*,19*
COc1ccc(S(=O)(=O)N2CCCCCC2)cc1NC(=O)CN1C(=O)NC(C)(c2ccccc2)C1=O (centres undefined),-6,-5,-11,2,-11,4,x,x,x,x
COc1ccc(NC(=S)Nc2cc(-c3ccccc3)[nH]n2)cc1Cl,-11,19*,0,26,-12,32*,12,3,36*,22*
O=C(c1nn2c(C(F)(F)F)cc(-c3ccccc3)nc2c1Cl)N1CCOCC1,-5,-2,-6,4,0,-1,x,x,x,x
OC(c1ccc(Cl)c(Cl)c1)c1ncc(-c2ccc(C(F)(F)F)cc2)[nH]1 (centres undefined),-8,9.0*,x,39,18,26*,8,2,30*,15*
O=C(c1cc([N+](=O)[O-])ccc1N1CCOCC1)N1CCCCC1,-3,3,1,-10,-9,4,x,x,x,x
O=C(/C=C1\NC2(CCCC2)Cc2ccccc21)C(=O)N/N=C/c1ccc(O)c(O)c1,-16,12*,4,11,0,22*,6,4,18,9.4*
COC(=O)[C@]12C[C@H](CC(=O)NCCCCc3ccccc3)C(=O)N(Cc3ccccc3)C1=C[C@H](C(C)(C)C)O[C@@H]2C,-8,5,x,x,x,15,x,x,x,x
Cc1cc(C(=O)N2CCCC2(C)C(=O)NCC(C)C)nn1C(C)(C)C (centres undefined),-10,-7,x,-6,-7,-8,x,x,x,x
CCc1nc2c(OCCC3CCCCC3)cccn2c1N(C)C(=O)c1ccc(C)cc1,-3,15*,x,22,-6,29*,7,2,10,7
SMILES,CaV13 ICDI inh,ADAM17 inh,Arrestin-AP2 inh,FAS TE block,NRP1-CendR mod,ADAM10 inh,ADAM10 confirm,ADAM17 ctr,ADAM10 ctr,ADAM17 confirm
O=C(c1ccccc1)N1CCN(C(=O)c2ccccc2)c2ccccc21,-3,-7,-2,-8,-7,-15,x,x,x,x
COC(=O)[C@]12C[C@H](CC(=O)NCCCCc3ccccc3)C(=O)N(CCc3ccc(OC)c(OC)c3)C1=C[C@H](C(C)(C)C)O[C@@H]2C,x,9.0*,x,x,x,27*,6,2,24*,13*
COC(=O)[C@]12C[C@H](CC(=O)NCc3cccc4ccccc34)C(=O)N(Cc3ccco3)C1=C[C@H](C1CCCC1)O[C@@H]2C,x,14*,x,x,x,22*,9,4,34*,17*
N#CCCN(C(=O)COC(=O)c1ccc(CNS(=O)(=O)c2ccc(F)c(Cl)c2)cc1)c1ccc(F)cc1,-4,12*,3,17,1,21*,2,0,35*,22*
COc1ccc([N+](=O)[O-])cc1NC(=S)NC(NC(=O)C(c1ccccc1)c1ccccc1)C(Cl)(Cl)Cl (centres undefined),-5,19*,-4,41,2,32*,9,3,29*,14*
O=C(NNc1ccccc1Br)C(O)(c1cccc(C(F)(F)F)c1)c1cccc(C(F)(F)F)c1,-5,25*,16,26,5,49*,11,4,52*,23*
O=C1CCn2c1c(O)c1ccccc1c2=O,-5,2,17,16,10,-7,x,x,x,x
